# From ChEMBL document CHEMBL1821561 (Bioorg Med Chem, 2011)
# Counter-ions that a name gives are not always drawn.
# Assays:
# [1] = Displacement of [3H]SCH23390 from dopamine D1-like receptor in pig striatal tissue homogenates after 30 mins by scintillation counting; format: tissue-based, Sus scrofa, Striatum
# [2] = Displacement of [3H]-N-methylspiperone from dopamine D2-like receptor in pig striatal tissue homogenates after 30 mins by scintillation counting; format: tissue-based, Sus scrofa, Striatum
# How it was run: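 Porcine striatal membranes with 0.2 nM [3H]-N-methylspiperone plus 50 nM ketanserin to block 5-HT2A sites. Buffer 50 mM HEPES, 4 mM MgCl2, pH 7.4. Nonspecific binding defined with (+)-butaclamol. Incubated 37 °C for 30 min, then filtered and washed with ice-cold Tris/NaCl.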
# [3] = molecular target: T1, D(1A) dopamine receptor (Homo sapiens, UniProt P21728); assay: Intrinsic activity at human dopamine D1 receptor expressed in HEK293 cells assessed as cAMP accumulation after 15 mins relative to dopamine; format: functional, cell-based
# T1 sequence (P21728 whole entry): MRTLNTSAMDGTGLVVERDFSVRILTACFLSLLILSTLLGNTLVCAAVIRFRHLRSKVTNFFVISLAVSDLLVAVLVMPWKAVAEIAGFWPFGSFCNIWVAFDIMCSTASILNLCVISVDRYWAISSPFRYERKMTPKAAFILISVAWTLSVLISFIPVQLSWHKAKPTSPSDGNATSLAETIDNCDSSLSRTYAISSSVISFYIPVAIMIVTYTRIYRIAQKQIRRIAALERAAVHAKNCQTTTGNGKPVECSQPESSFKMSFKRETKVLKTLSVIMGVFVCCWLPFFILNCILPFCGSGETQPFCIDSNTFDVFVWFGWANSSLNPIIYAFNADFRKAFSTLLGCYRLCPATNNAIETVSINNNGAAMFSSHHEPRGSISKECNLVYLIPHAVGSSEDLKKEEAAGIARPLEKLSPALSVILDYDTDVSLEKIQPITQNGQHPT
# How it was run: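 HEK293 cells stably expressing hD1 (about 1800 fmol/mg) grown to 90–95% confluency. Medium replaced with 500 µM IBMX in EBSS, then drug added in duplicate for 15 min at 37 °C. Stopped with 3% trichloroacetic acid. cAMP measured by [3H]cAMP competition with bovine adrenal binding protein against a standard curve. Maximal response expressed as percent of 10 µM dopamine.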
# [4] = molecular target: T1, D(1A) dopamine receptor; assay: Agonist activity at human dopamine D1 receptor expressed in HEK293 cells assessed as cAMP accumulation after 15 mins; format: functional, cell-based
# [5] = organism: Sus scrofa; assay: Ratio of SKF38393 Ki to compound Ki for dopamine D1-like receptor in pig striatal tissue homogenates; format: tissue-based; settings: Striatum
SMILES,Ki [1] [nM],Ki [2] [nM],Intrinsic activity [3] [%],EC50 [4] [nM],Ratio Ki [5]
CN1CCc2cc(Cl)c(O)cc2[C@@H](c2ccccc2)C1,0.64,,,,
Oc1cc2c(cc1O)[C@@H](c1ccccc1)CNCC2,151,2360,93,,
Oc1cc2c(cc1O)[C@@H]1c3ccccc3CC[C@@H]1NCC2 (racemic),22000,88000,,,
Oc1cc2c(cc1O)[C@H]1c3ccccc3CC[C@@H]1NCC2 (racemic),257,8480,28,438,
Oc1cc2c(cc1O)[C@H]1c3ccccc3OC[C@@H]1NCC2 (racemic),186,44800,60,570,
Oc1cc2c(cc1O)[C@H]1c3ccccc3SC[C@@H]1NCC2 (racemic),92,28000,21,584,1.6
Oc1cc2c(cc1O)[C@H]1c3ccccc3CN[C@@H]1CC2 (racemic) [DIHYDREXIDINE],,320,103,,
CN1CCc2cc(Cl)c(O)cc2[C@H]2c3ccccc3CC[C@@H]21 [ECOPIPAM HYDROCHLORIDE],1.3,2010,,,
